CHRM5 PAM: potentiates acetylcholine response at human M5 receptor | P08912 | CHO-K1 hM5, Fluo-8 calcium, ACh EC20 PAM; 0% = ACh EC20, 100% = ACh EC100 | activation, % at 3 µM | hit rate 0.3% among 360,000;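 active = activation above the run cutoff, the mean activation of all test compounds plus 3 SD, cut at about 18% in these data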
Target sequence (P08912 whole entry, looked up): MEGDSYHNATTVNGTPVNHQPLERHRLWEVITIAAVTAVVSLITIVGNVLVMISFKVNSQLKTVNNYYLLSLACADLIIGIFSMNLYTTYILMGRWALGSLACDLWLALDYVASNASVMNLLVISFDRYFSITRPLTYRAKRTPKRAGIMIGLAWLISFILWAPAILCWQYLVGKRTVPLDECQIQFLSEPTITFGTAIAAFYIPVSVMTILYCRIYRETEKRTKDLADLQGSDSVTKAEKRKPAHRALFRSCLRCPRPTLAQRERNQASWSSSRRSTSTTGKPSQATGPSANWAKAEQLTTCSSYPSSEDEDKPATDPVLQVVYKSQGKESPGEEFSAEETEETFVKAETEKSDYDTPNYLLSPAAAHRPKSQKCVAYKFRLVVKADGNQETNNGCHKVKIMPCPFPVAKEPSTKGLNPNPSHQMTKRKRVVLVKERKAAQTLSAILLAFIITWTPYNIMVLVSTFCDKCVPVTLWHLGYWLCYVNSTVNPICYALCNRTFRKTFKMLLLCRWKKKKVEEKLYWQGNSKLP
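system = human M5 receptor in CHO-K1 cells | compound = one concentration, 3 µM final (nominal) | schedule = Post-acetylcholine fluorescence recording 140 s | signal = Fluo-8 calcium dye fluorescence, kinetic read | benchmarks = low control EC20 acetylcholine (0%), high control EC100 acetylcholine (100%) | repeats = singlicate, one well per test compound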
CHRM4 antagonist: CHRM4 antagonism in calcium assay; inhibition, % at 3 µM; CHO-hM4 cells, ACh EC80, Fluo-8 calcium fluorescence; AID 624125; hit rate 0.73% among 360,000;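 active = inhibition above its plate's cutoff, the mean inhibition of sample wells plus 3 SD, cut at about 27% in these data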;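 also: 0% = acetylcholine EC80 with DMSO and 100% = DMSO without agonist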
CHRM4 agonist: CHRM4 agonism in calcium assay. AID 624127. P08173. CHO-K1 hM4/Gqi5, Fluo-8 calcium fluorescence; vehicle 0%, full acetylcholine response 100%. activation, % at 3 µM. hit rate 0.14% among 360,000;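 active = activation above the run mean over all test wells plus 3 SD, cut at about 32% in these data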;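 also: peak over basal fluorescence ratio per well then scaled between controls; 0% = DMSO wells and 100% = acetylcholine at EC100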
CHRM4 PAM: CHRM4 positive allosteric modulation; activation, % at 3 µM; AID 624126; CHO-K1 hM4/Gqi5, Fluo-8 calcium fluorescence, ACh EC20; 0% = ACh EC20, 100% = maximal ACh; hit rate 0.4% among 360,000; P08173;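 active = activation above its plate's cutoff, the mean activation of sample wells plus 3 SD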
M5 ag: agonists of human muscarinic M5 receptor (CHRM5) | activation, % at 3 µM | CHO-K1 hM5 cells, Fluo-8 calcium fluorescence; 0% DMSO wells, 100% maximal acetylcholine response | P08912 | hit rate 0.19% among 360,000;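 active = activation above the run's mean over test compounds plus 3 SD, cut at about 23% in these data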;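 also: signal is peak over basal fluorescence ratio across the kinetic read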
CHRM5 antagonist: blocks acetylcholine activation of human M5 receptor; P08912; inhibition, % at 3 µM; CHO-hM5 cells, Fluo-8 calcium fluorescence, ACh EC80; hit rate 0.59% among 360,000;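 active = inhibition above a per-plate cutoff, the mean of that plate's test compounds plus 3 SD, cut at about 27% in these data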;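 also: 0% = acetylcholine EC80 with DMSO and 100% = DMSO without agonist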
An asterisk follows results filed as active. Shown are actives, neighbours in structure and some others; about 1.8% of the full set was active somewhere.

SMILES	CHRM5 PAM	CHRM4 antagonist	CHRM4 agonist	CHRM4 PAM	M5 ag	CHRM5 antagonist
CC(=O)Nc1ccc2ccccc2c1	0.5	6.3	0.7	10.9	1.6	-3.5
Cc1ccccc1C(=O)NNC(=S)NC(=O)c1ccc(Cl)cc1Cl	-17.0	23.1	84.0*	-26.1	53.0*	25.9
Cc1ccc(S(=O)(=O)N(C)C)cc1NC(=O)c1cc(-c2ccncc2)nc2ccccc12	-23.9	-11.6	16.0	-7.2	2.8	9.5
CCC(CC)c1nnc(NC(=O)CCc2ccccc2)s1	-0.9	-3.8	-0.1	15.1*	3.3	8.3
COc1ccc([C@H]2CC(=O)C=C(c3cccc4c3Oc3ccccc3S4)C2)cc1OC	-22.1	26.4	9.2	-4.0	3.1	15.4
C(=C\c1ccccc1)/CN1CCN(C(c2cccc3ccccc23)c2nnnn2C2CCCC2)CC1 (centres undefined)	-22.2	96.5*	1.3	-15.6	-6.2	98.8*
COc1ccc(S(=O)(=O)N2CCC(C(=O)NCCC(=O)NC3CC3)CC2)cc1	-0.4	-8.7	0.6	2.9	-4.7	6.5
CN(CCN1CCOCC1)C(=O)C1CCC(=O)N(Cc2ccc(Cl)cc2)C1 (centres undefined)	2.2	3.2	0.2	3.6	-0.4	5.7
S=C(NCCN1CCOCC1)Nc1ccccc1Cl	-2.6	-2.3	0.3	14.3	-0.9	1.7
O=C(C1CCN(S(=O)(=O)c2cnc[nH]2)CC1)N1CCN(c2ccc([N+](=O)[O-])cc2)CC1	-1.9	-9.0	0.6	14.4*	-3.8	12.2
CCCn1cc(CN2CCCC(C(=O)c3cccc(OC(C)C)c3)C2)c(C)n1 (centres undefined)	-5.5	6.3	2.9	-10.5	-9.2	15.4
COc1ccc(N(CC(=O)Nc2ccccc2OC)S(=O)(=O)c2ccc(NC(C)=O)cc2)cc1	-10.8	3.1	11.6	-8.7	-6.3	31.8*
COC(=O)[C@H](Cc1ccccc1)NC(=O)NCCc1ccc(F)cc1	-25.5	-2.1	1.3	0.7	-6.1	30.0*
CCCCNC(=O)NS(=O)(=O)c1ccc(C)cc1	-6.5	-4.7	0.9	-1.0	15.4	0.9
Cc1cc(=O)n2nc(N3CCCC3C(=O)NCCCN3CCCCC3)sc2n1 (centres undefined)	19.5*	-5.9	0.0	3.2	-0.1	13.1
COc1ccc(S(=O)(=O)N2CCC(C(=O)N[C@@H](C)C(=O)NCc3ccco3)CC2)cc1	0.5	-9.8	0.9	5.0	-1.1	2.5
CC1(C(=O)Nc2ccc3c(c2)OCCO3)CN(S(C)(=O)=O)CC(=O)N1CCCn1ccnc1 (centres undefined)	2.4	-4.0	-0.1	5.0	1.6	1.6
COc1ccc(C(=O)N/N=C/c2cc(Br)ccc2O)cc1OC	2.9	-5.0	7.9	6.2	-2.0	-4.3
Cc1ncc(CN2CCCC(C(=O)Nc3ccc(-c4ccco4)cc3)C2)n1C (centres undefined)	-2.5	30.9*	0.6	-11.9	-7.7	5.8
Cc1sc2nc(CN3CCCC3)nc(N3CCC(C(N)=O)CC3)c2c1C	7.2	22.4	4.1	30.5*	-5.6	7.6
O=C(Nc1ccc(Cl)c(Cl)c1)Nc1ccc(Br)cc1F	-13.9	18.2	11.5	-11.4	4.4	30.9*
CCCC(C(=O)NC1CCCC1)N(C(=O)c1snc(C(N)=O)c1N)c1ccc(F)cc1 (centres undefined)	2.4	-0.5	-0.6	4.7	-0.1	3.5
COc1ccc(S(=O)(=O)N2CCC(C(=O)NCC(=O)Nc3c(C)cccc3C)CC2)cc1OC	4.2	-10.0	0.2	24.7*	-0.5	-7.9
Cc1ccccc1OCC(O)Cn1c(=N)n(Cc2ccccc2)c2ccccc21 (centres undefined)	-6.8	27.4*	25.2	-28.3	4.5	15.3
CC(=O)Nc1ccc(NC(=O)CSc2nc3[nH]ncc3c(=O)n2-c2ccccc2)cc1	10.1	7.2	-0.6	20.3*	0.1	-5.0
SMILES	CHRM5 PAM	CHRM4 antagonist	CHRM4 agonist	CHRM4 PAM	M5 ag	CHRM5 antagonist
O=C1NCCc2c1[nH]c1c(Cl)ccc(Cl)c21	20.6*	-4.6	1.7	13.2	-7.5	-7.3
Cc1cccc(NC(=O)c2cc(S(=O)(=O)N(C)c3ccc(F)cc3)ccc2Cl)n1	0.3	-2.7	7.0	-6.3	-1.8	-1.2
CC(=O)Nc1nc(-c2cccc3ccccc23)cs1	15.0	-9.5	-0.5	-5.9	-5.1	-17.3
OCCC1CN(Cc2nc(-c3ccccc3)cs2)CCN1C1CCCC1 (centres undefined)	-9.2	53.1*	1.2	-57.1	-14.5	11.4
COc1ccc(C(=O)C(C)[n+]2ccc(C)c3ccccc32)cc1[N+](=O)[O-] (centres undefined)	-12.9	27.0*	3.9	-14.2	-9.2	4.4
Cc1cc(C)n2nc(S(=O)(=O)NC(C)(C)C)nc2n1	19.1*	2.6	2.4	8.3	1.2	0.1
O=C(CSCc1ccc(C(=O)O)cc1)Nc1ccccc1	-6.5	-4.1	0.4	0.9	-1.9	0.7
CCCNC(=O)C1CCN(S(=O)(=O)c2c(C)noc2/C=C\c2ccc(OC)cc2)CC1	-4.6	0.5	1.6	-1.0	0.5	3.1
Cc1ccc(C)c(CNS(=O)(=O)c2c(C)[nH]c(C)c2C(=O)N2CCCCC2)c1	19.3*	2.5	1.4	14.4	1.2	-17.8
COC(=O)CSc1nnc([C@H](Cc2ccccc2)NC(=O)OC(C)(C)C)o1	-1.8	-10.1	2.7	-6.3	-2.6	3.1
COC(=O)C[C@H]1CC[C@@H](NC(=O)C2CC2)[C@@H](CO)O1	5.1	-9.1	1.1	6.9	1.5	-5.4
CCOC(=O)c1c(NC(=O)COc2cccc3c2CCN(CC)C3=O)sc2c1CCC2	8.6	4.2	1.6	21.6*	4.6	-3.4
Nc1nonc1C(=O)NCCNCc1cc(Br)ccc1OCc1ccccc1F	-12.7	31.7*	15.7	-16.4	-0.1	15.8
O=C(COC(=O)c1ccc(O)cc1O)NC(=O)Cc1ccccc1	-5.3	10.2	10.0	-4.4	22.9	16.3
COc1cccc(C(C(=O)NC2CCCC2)N(Cc2ccc(C)cc2)C(=O)c2ccco2)c1OC (centres undefined)	28.1*	9.6	1.0	14.7	-4.1	-3.8
CCn1cc(C(=O)N(C)c2ccc(OC)cc2OC)c2cc(OC)c(OC)cc2c1=O	11.0	-26.9	2.0	13.7*	-4.2	0.1
O=C(CN1C(=O)NC2(CCCCCC2)C1=O)NCc1ccc(Cl)cc1	8.2	4.8	2.8	9.6	0.3	-0.8
CCOC(=O)C1=CC[C@@H](c2ccccc2)N(S(=O)(=O)c2ccc(C)cc2)[C@H]1c1ccc(C#N)cc1	-11.8	-3.2	-0.1	-14.2	-1.8	2.8
CCOc1ccc(-n2nnc3c(=O)n(CC(=O)N4CCCc5ccccc54)cnc32)cc1	-10.6	87.9*	-0.2	-18.1	-0.5	1.6
Cc1ccc(S(=O)(=O)/N=C2/NC(=O)/C(=C/c3cc([N+](=O)[O-])ccc3O)S2)cc1	-18.0	29.8*	108.4*	-26.3	49.0*	8.2
CC(=O)C[C@H](O)CC(=O)[C@H]1OC(=O)CC/C=C\Cc2ccccc21	6.3	-2.9	2.0	25.3*	3.9	-7.0
C/C(=N/NC(=O)CNC(=O)c1ccccc1)c1ccc(C)cc1	-6.0	-7.7	1.8	9.7	-2.2	17.0
